Laboratory results from ChEMBL document CHEMBL1154391, “Novel thienopyrimidine and thiazolopyrimidine kinase inhibitors with activity against Tie-2 in vitro and in vivo” (Bioorg Med Chem Lett, 2009).
Converted amounts (≈) assume the structure as drawn. One block for each compound: values may come before it. The source made the active and inactive calls. No cut-off for these calls is given here.

Columns and labels:
[1] = target: T1, Angiopoietin-1 receptor (Homo sapiens, UniProt Q02763); assay: Inhibition of Tie-2 phosphorylation by cell based assay
[2] = Cmax in rat at 1 mg/kg, po; type: ADME, organism-based; parameters: dose 1 mg/kg, route oral; settings: in vivo
[3] = Volume of distribution at steady state in rat at 2 mg/kg, iv and 5 mg/kg, po; type: ADME, organism-based; settings: in vivo, read-out: Vdss
[4] = Half life in rat at 5 mg/kg, po; type: ADME, organism-based; parameters: dose 5 mg/kg, route oral; settings: in vivo
[5] = Clearance in rat at 2 mg/kg, iv and 5 mg/kg, po; type: ADME, organism-based; settings: in vivo
[6] = (§1) Protein binding in rat plasma; type: ADME, cell-free; settings: read-out: PPB (converted)
[7] = target: Vascular endothelial growth factor receptor 1 (Homo sapiens) (UniProt P17948); assay: Inhibition of Flt-1
[8] = Bioavailability in rat at 2 mg/kg, iv and 5 mg/kg, po; type: ADME, organism-based; settings: in vivo
[9] = target: Vascular endothelial growth factor receptor 2 (Homo sapiens) (UniProt P35968); assay: Inhibition of FLt
[10] = target: T1, Angiopoietin-1 receptor; assay: Inhibition of Tie-2
[11] = Aqueous solubility at pH 7
[12] = tested on: Plasma; assay: as §1; type: ADME, cell-free
[13] = Lipophilicity, log D of the compound; settings: octanol/water
[14] = tested on: Rattus norvegicus; assay: Hypotensive activity in rat assessed as VEGF-induced reduction in blood pressure at 20 mg/kg, iv; type: functional, organism-based; parameters: dose 20 mg/kg
Summary of the method: (§2)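 Male Alderley Park rats anaesthetised with α-chloralose iv, maintained with thiopentone ip. Carotid artery cannulated for blood pressure recording by pressure transducer. Jugular vein cannulated for bolus VEGF or Ang-1 in 0.85% NaCl. Ang-1 was baculovirus/insect-cell expressed, 40–60 µg per batch, adjusted to give a 10–20 mmHg fall. Compound or vehicle given iv (25% w/v hydroxypropyl-β-cyclodextrin, Sorensen phosphate pH 5.5).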

[15] = tested on: Rattus norvegicus; assay: Hypotensive activity in rat assessed as reversal of angiopoietin-1-induced reduction in blood pressure at 20 mg/kg, iv; type: functional, organism-based; parameters: dose 20 mg/kg; summary of the method: as §2

T1 sequence (Q02763 whole entry): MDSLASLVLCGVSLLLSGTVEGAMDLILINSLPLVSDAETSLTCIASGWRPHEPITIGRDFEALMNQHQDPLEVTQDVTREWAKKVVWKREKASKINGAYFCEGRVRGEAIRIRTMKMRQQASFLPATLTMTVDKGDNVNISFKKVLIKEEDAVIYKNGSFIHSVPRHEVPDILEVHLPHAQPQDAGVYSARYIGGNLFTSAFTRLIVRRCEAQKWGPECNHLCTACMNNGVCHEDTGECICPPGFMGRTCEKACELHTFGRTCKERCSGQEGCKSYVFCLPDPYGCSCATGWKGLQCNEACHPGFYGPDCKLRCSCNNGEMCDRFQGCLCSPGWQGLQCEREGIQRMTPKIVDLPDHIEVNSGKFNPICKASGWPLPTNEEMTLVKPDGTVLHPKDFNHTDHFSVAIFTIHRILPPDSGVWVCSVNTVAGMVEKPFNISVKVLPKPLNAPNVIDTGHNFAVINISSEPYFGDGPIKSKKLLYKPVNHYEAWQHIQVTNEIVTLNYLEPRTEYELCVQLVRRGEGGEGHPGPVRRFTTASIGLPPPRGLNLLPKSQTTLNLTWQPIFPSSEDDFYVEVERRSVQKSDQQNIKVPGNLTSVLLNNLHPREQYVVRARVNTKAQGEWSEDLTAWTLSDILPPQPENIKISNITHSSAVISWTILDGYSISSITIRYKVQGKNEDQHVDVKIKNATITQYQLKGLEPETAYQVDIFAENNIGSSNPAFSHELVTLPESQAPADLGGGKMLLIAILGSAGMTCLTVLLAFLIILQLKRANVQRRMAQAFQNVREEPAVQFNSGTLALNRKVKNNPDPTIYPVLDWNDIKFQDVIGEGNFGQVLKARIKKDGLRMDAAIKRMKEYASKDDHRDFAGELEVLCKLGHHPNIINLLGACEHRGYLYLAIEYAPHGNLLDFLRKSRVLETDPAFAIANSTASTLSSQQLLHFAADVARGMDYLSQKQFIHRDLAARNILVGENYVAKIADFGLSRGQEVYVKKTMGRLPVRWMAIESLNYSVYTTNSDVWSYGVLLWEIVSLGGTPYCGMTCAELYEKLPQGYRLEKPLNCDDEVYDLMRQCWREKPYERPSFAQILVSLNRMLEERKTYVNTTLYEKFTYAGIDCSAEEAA
Chain of Vascular endothelial growth factor receptor 1 (Homo sapiens) (P17948 whole entry, looked up): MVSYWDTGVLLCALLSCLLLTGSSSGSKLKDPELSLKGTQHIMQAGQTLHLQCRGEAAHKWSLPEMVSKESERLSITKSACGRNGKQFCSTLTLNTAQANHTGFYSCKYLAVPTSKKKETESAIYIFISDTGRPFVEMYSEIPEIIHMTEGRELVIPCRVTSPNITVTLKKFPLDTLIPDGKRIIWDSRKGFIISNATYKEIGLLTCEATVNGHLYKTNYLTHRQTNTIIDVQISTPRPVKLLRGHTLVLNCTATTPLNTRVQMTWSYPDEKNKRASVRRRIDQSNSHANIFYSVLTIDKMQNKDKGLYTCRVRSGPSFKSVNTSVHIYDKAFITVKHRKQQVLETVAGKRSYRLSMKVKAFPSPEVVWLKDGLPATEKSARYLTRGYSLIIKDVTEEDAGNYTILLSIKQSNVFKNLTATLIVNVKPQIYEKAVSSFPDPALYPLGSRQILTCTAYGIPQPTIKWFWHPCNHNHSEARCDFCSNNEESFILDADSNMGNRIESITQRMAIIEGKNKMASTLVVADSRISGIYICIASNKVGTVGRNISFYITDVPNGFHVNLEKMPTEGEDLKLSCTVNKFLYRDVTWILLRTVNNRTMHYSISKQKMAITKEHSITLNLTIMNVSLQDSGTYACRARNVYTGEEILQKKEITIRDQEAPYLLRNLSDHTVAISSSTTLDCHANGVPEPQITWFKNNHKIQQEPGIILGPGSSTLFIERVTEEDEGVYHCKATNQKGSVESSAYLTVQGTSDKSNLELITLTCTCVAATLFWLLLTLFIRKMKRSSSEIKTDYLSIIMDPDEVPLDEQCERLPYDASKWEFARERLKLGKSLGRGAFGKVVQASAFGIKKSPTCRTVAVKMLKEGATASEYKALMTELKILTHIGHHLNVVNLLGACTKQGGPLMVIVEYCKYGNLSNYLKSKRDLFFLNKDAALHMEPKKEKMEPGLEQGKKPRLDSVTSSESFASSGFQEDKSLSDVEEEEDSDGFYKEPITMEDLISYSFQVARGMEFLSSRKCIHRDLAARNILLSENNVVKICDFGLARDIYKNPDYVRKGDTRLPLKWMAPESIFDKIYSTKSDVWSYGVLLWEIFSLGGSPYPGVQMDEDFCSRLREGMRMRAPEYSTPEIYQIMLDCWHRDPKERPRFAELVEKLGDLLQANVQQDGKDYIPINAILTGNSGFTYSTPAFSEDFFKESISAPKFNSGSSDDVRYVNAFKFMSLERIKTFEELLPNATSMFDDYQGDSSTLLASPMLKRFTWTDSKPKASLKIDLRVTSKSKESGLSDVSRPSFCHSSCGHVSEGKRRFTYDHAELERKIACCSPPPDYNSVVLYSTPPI

IC50 [1]: 340 nM
Cmax [2]: 9 nM
Compound: Cc1cc(NC(=O)Nc2cccc(-c3ncn(C)c3-c3cc4c(N)ncnc4s3)c2)on1

IC50 [1]: 1400 nM
Compound: Cn1cnc(-c2cccc(NC(=O)Nc3ccccc3)c2)c1-c1cc2c(N)ncnc2s1

IC50 [1]: 1400 nM
Compound: Cc1ccc(Sc2cccc(-c3ncn(C)c3-c3cc4c(N)ncnc4s3)c2)cc1

Vd [3]: 1.4 L/kg
half-life [4]: 1.8 h
IC50 [1]: 1800 nM
clearance [5]: 39 mL/min/kg
fraction unbound [6]: 0.045
IC50 [7]: 10000 nM
bioavailability [8]: > 100%
IC50 [9]: 22000 nM
IC50 [10]: 34000 nM
Compound: Cn1cnc(-c2ccccc2)c1-c1cc2c(N)ncnc2s1

solubility [11]: 171 µM (≈ 55.1 µg/mL)
IC50 [1]: 3000 nM
Compound: CCn1cnc(-c2ccccc2)c1-c1nc2c(N)ncnc2s1

fraction unbound [6]: 0.016
Compound: Nc1ncnc2sc(-c3c(-c4ccccc4)ncn3CC3CCCCC3)nc12

solubility [11]: 70 µM (≈ 24.5 µg/mL)
IC50 [1]: 490 nM
fraction unbound [6]: 0.059
Compound: CC(C)Cn1cnc(-c2ccccc2)c1-c1nc2c(N)ncnc2s1

Vd [3]: 1.2 L/kg
half-life [4]: 1.6 h
solubility [11]: 160 µM (≈ 49.3 µg/mL)
clearance [5]: 30.1 mL/min/kg
PPB [12]: 94.6%
fraction unbound [6]: 0.052
bioavailability [8]: > 100%
logD [13]: 2.7
IC50 [10]: 20000 nM
Compound: Cn1cnc(-c2ccccc2)c1-c1nc2c(N)ncnc2s1

IC50 [1]: 370 nM
fraction unbound [6]: 0.2
Compound: Nc1ncnc2sc(-c3c(-c4ccccc4)ncn3C[C@H]3CCCO3)nc12

IC50 [1]: 440 nM
fraction unbound [6]: 0.058
Compound: Nc1ncnc2sc(-c3c(-c4ccccc4)ncn3Cc3ccccc3N3CCOCC3)nc12
Activity [14]: inactive
Activity [15]: Active

IC50 [1]: 70 nM
Compound: Cn1cnc(-c2cccc(NC(=O)Nc3cc(C(F)(F)F)ccc3F)c2)c1-c1cc2c(N)ncnc2s1
